Results taken from ChEMBL document CHEMBL3864137, “Design, Synthesis, and Pharmacological Evaluation of 2-(2,5-Dimethyl-5,6,7,8-tetrahydroquinolin-8-yl)-N-aryl Propanamides as Novel Smoothened (Smo) Antagonists” (J Med Chem, 2016).
Active and inactive are the calls of the source. The rule behind the calls is not given here.

How the values were obtained:
Protein smoothened = Protein smoothened (Mus musculus, UniProt P56726); assay: Inhibition of Smo-mediated Hh signalling pathway in mouse Shh Light2 cells by Gli-luciferase reporter gene assay; type: cell-based
How it was run: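 Light II cells (NIH-3T3 stably carrying a Gli-responsive firefly luciferase reporter plus a Renilla luciferase vector), seeded in 96-well plates and treated. Firefly/Renilla activity in the lysates read by dual luciferase assay on a luminometer. IC50 is the mean ± SD of three separate experiments.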

[1] = biological target: Voltage-gated inwardly rectifying potassium channel KCNH2 (Homo sapiens, UniProt Q12809); assay: Inhibition of human ERG
[2] = Cytotoxicity against human KB cells; type: toxicity, cell-based
LS174T = assay: Inhibition of PGE2-stimulated TCF/LEF transactivation in human LS174T cells at 20 uM measured after 6 hrs by dual luciferase reporter gene assay; type: cell-based
How it was run: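 LS174T cells stimulated with PGE2 and treated for 6 h, then lysed for dual luciferase reporter analysis of TCF/LEF activity. Mean ± SD.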

[3] = Antitumor activity against mouse Ptch+/- p53-/- medulloblastoma cells implanted in athymic nude mouse assessed as tumor growth inhibition at 25 mg/kg, ip bid for 13 days relative to control; type: functional; conditions: Medulloblastoma cell, 312 h, read-out: TGI
How it was run: (§1)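 Primary Ptch+/-;p53-/- medulloblastoma passaged subcutaneously in athymic nude mice as 1 mm3 fragments in the right flank. Dosing began at 100–150 mm3: i.p. 25 or 50 mg/kg twice daily for 13 days. Calipers twice weekly, volume = L×W²/2, TGI from volume change against vehicle. Body weight tracked; tumor mean ± SEM, weight mean ± SD.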

[4] = AUClast in Sprague-Dawley rat at 1 mg/kg, iv; type: ADME, organism-based; parameters: dose 1 mg/kg, time 0 - last, route intravenous; conditions: in vivo
How it was run: (§2)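 SD rats; single dose 1.0 mg/kg i.v. or 3.0 mg/kg p.o., vehicle DMSO, Tween 80, normal saline. Plasma concentration–time profiles give CL, Vss, T1/2, Cmax, Tmax, AUC0-∞ and MRT, with oral bioavailability F estimated from p.o. versus i.v. exposure. Values are the average of three runs.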

[5] = AUClast in Sprague-Dawley rat at 3 mg/kg, po; type: ADME, organism-based; parameters: dose 3 mg/kg, time 0 - last, route oral; conditions: in vivo; how it was run: as §2
[6] = Oral bioavailability in Sprague-Dawley rat at 3 mg/kg; type: ADME, organism-based; conditions: in vivo; how it was run: as §2
[7] = biological target: Protein smoothened (Homo sapiens) (UniProt Q99835); assay: Displacement of BODIPY-cyclopamine from human Smo expressed in HEK293 cells at 0.1 uM measured after 10 hrs by FACS analysis; type: cell-based
How it was run: (§3)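 HEK293 cells on coverslips transfected with hSmo constructs and incubated with BODIPY-cyclopamine plus test drug for 10 h. After PBS wash, paraformaldehyde fixation and Triton X-100 permeabilization, cells were either analysed by FACS or DAPI-mounted for fluorescence microscopy; three experiments.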

[8] = Half life in Sprague-Dawley rat at 1 mg/kg, iv; type: ADME, organism-based; conditions: in vivo; how it was run: as §2
[9] = Half life in Sprague-Dawley rat at 3 mg/kg, po; type: ADME, organism-based; conditions: in vivo; how it was run: as §2
Medulloblastoma cell = assay: Antiproliferative activity against mouse medulloblastoma cells isolated from Ptch+/- p53-/- mouse measured after 72 hrs by MTS assay; type: functional
How it was run: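 Medulloblastoma cells from Ptch+/-;p53-/- allografts in nude mice, minced and collagenase-digested, grown in Neurobasal A with B-27, EGF 20 ng/ml, bFGF 20 ng/ml, nonessential amino acids and N-acetyl cysteine 60 µg/ml. Seeded in 96-well plates, treated 72 h, viability read by MTS; mean ± SD.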

[10] = Induction of apoptosis in mouse medulloblastoma cells isolated from Ptch+/- p53-/- mouse assessed as late apoptotic cells at 10 uM measured after 24 hrs by Annexin V-FITC/propidium iodide staining based flow cytometry (reference value: 0.1%); type: functional, Medulloblastoma cell
[11] = biological target: Protein smoothened (Mus musculus) (UniProt P56726); assay: Inhibition of Smo-mediated Hh signalling pathway in mouse Shh Light2 cells assessed as suppression of Gli1-mRNA expression at 0.1 uM measured after 36 hrs by RT-qPCR analysis; type: cell-based
[12] = biological target: Protein smoothened (Homo sapiens) (UniProt Q99835); assay: Antagonist activity at wild-type Smo (unknown origin) expressed in mouse Shh Light2 cells assessed as suppression of Gli-mRNA expression measured after 36 hrs by dual luciferase reporter gene assay; type: cell-based; conditions: in the assay text read “Gli-luciferase activity” for “Gli-mRNA expression”
How it was run: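 Light II cells transfected with wild-type Smo plasmid to drive Gli-luciferase, exposed to compound for 36 h, then harvested for dual luciferase reporter assay. Mean ± SD.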

Mus musculus = assay: Toxicity in athymic nude mouse implanted with mouse Ptch+/- p53-/- medulloblastoma cells assessed as body weight loss at 25 and 50 mg/kg, ip bid for 13 days; type: organism-based; conditions: in vivo, 312 h; how it was run: as §1
[13] = biological target: Protein smoothened (Homo sapiens) (UniProt Q99835); assay: Displacement of BODIPY-cyclopamine from human Smo expressed in HEK293 cells at 0.1 uM measured after 10 hrs by DAPI staining based fluorescence microscopic assay; type: cell-based; how it was run: as §3
[14] = MRT (0 to infinity) in Sprague-Dawley rat at 3 mg/kg, po; type: ADME, organism-based; conditions: in vivo; how it was run: as §2
[15] = Induction of apoptosis in mouse medulloblastoma cells isolated from Ptch+/- p53-/- mouse assessed as early apoptotic cells at 10 uM measured after 24 hrs by Annexin V-FITC/propidium iodide staining based flow cytometry (reference value: 0.7%); type: functional, Medulloblastoma cell
[16] = Clearance in Sprague-Dawley rat at 1 mg/kg, iv; type: ADME, organism-based; conditions: in vivo; how it was run: as §2
[17] = AUC (0 to infinity) in Sprague-Dawley rat at 3 mg/kg, po; type: ADME, organism-based; parameters: dose 3 mg/kg, route oral, time infinity; conditions: in vivo; how it was run: as §2
[18] = Antitumor activity against mouse Ptch+/- p53-/- medulloblastoma cells implanted in athymic nude mouse assessed as tumor growth inhibition at 50 mg/kg, ip bid for 13 days relative to control; type: functional; conditions: Medulloblastoma cell, 312 h, read-out: TGI; how it was run: as §1
[19] = biological target: Protein smoothened (Mus musculus) (UniProt P56726); assay: Inhibition of Smo in mouse medulloblastoma cells isolated from Ptch+/- p53-/- mouse assessed as decrease in Gli1-mRNA expression at 0.1 uM by qRT-PCR analysis
[20] = biological target: Protein smoothened (Mus musculus) (UniProt P56726); assay: Potency index, ratio of vismodegib IC50 to test compound IC50 for Smo-mediated Hh signalling pathway in mouse Shh Light2 cells; type: cell-based
How it was run: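 Ratio of reference to test IC50, both taken from the Gli-luc dual luciferase assay in light II cells (NIH-3T3 with stable Gli-firefly reporter and Renilla vector). IC50 values are from three separate experiments.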

[21] = MRT (0 to infinity) in Sprague-Dawley rat at 1 mg/kg, iv; type: ADME, organism-based; conditions: in vivo; how it was run: as §2
[22] = Volume of distribution at steady state in Sprague-Dawley rat at 1 mg/kg, iv; type: ADME, organism-based; conditions: in vivo, read-out: Vdss; how it was run: as §2
[23] = In vivo inhibition of Smo-mediated Hh signalling pathway in athymic nude mouse implanted with mouse Ptch+/- p53-/- medulloblastoma cells assessed as suppression of Gli1-mRNA expression at 25 and 50 mg/kg, ip bid for 13 days measured 4 hrs post last dose by RT-qPCR analysis; type: functional, organism-based
How it was run: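 Nude mice bearing subcutaneous Ptch+/-;p53-/- medulloblastoma allografts dosed i.p. twice daily for 13 days. Tumors collected 4 h after the last dose for Gli1 mRNA measurement; mean ± SD.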

[24] = AUC (0 to infinity) in Sprague-Dawley rat at 1 mg/kg, iv; type: ADME, organism-based; parameters: dose 1 mg/kg, time infinity, route intravenous; conditions: in vivo; how it was run: as §2
[25] = Tmax in Sprague-Dawley rat at 3 mg/kg, po; type: ADME, organism-based; conditions: in vivo; how it was run: as §2
[26] = Cmax in Sprague-Dawley rat at 3 mg/kg, po; type: ADME, organism-based; parameters: dose 3 mg/kg, route oral; conditions: in vivo; how it was run: as §2

Sequence of Protein smoothened (Homo sapiens) (Q99835 whole entry): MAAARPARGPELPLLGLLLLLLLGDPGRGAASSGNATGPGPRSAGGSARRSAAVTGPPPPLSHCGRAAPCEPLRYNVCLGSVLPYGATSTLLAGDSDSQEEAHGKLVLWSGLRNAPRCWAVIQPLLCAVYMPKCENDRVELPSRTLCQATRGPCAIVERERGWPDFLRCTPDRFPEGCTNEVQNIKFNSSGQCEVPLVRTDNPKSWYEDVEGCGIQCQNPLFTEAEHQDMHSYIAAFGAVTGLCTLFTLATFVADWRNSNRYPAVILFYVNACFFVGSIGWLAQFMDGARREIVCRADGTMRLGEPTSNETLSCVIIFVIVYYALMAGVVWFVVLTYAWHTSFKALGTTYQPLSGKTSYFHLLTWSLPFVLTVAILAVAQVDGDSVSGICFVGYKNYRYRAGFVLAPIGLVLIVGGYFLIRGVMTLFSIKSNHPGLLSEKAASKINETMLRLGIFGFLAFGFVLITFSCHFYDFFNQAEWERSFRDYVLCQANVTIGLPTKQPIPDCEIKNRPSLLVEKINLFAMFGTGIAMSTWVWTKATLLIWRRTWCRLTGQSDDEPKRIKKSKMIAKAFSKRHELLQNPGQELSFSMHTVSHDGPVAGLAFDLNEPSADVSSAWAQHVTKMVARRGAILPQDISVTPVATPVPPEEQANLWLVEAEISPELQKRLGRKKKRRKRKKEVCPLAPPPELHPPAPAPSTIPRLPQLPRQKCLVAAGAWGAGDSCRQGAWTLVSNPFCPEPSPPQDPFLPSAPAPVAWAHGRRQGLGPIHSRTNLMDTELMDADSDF
Sequence of Voltage-gated inwardly rectifying potassium channel KCNH2 (Q12809 whole entry): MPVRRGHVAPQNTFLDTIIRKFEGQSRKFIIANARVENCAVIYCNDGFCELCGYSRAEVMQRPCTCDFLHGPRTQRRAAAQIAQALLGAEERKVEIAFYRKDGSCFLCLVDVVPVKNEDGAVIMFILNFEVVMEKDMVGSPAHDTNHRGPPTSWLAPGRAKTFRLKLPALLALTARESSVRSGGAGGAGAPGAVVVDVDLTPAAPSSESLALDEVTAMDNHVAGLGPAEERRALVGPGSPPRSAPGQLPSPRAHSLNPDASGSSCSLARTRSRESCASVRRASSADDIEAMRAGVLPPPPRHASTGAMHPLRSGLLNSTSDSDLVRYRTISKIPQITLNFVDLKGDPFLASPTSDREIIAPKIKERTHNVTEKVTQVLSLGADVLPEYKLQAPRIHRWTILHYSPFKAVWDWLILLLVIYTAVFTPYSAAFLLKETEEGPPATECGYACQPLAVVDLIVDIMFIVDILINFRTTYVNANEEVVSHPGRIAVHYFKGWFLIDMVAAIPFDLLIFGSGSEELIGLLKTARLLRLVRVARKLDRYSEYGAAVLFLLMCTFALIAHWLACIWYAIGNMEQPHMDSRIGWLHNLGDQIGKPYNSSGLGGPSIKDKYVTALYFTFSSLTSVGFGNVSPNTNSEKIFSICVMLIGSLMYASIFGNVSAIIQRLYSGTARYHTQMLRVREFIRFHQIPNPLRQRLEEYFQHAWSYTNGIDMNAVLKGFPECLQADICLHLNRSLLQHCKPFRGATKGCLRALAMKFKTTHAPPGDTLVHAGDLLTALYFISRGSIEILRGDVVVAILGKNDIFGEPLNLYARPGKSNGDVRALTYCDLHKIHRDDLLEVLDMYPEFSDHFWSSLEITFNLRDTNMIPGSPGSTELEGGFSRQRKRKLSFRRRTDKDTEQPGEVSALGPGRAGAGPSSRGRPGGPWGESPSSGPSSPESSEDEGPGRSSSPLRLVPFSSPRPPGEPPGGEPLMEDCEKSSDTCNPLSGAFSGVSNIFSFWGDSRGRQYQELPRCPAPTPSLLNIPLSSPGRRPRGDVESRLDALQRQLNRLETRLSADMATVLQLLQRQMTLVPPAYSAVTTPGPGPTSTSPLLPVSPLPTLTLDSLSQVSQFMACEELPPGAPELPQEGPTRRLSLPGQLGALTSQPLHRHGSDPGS
Sequence of Protein smoothened (P56726 whole entry): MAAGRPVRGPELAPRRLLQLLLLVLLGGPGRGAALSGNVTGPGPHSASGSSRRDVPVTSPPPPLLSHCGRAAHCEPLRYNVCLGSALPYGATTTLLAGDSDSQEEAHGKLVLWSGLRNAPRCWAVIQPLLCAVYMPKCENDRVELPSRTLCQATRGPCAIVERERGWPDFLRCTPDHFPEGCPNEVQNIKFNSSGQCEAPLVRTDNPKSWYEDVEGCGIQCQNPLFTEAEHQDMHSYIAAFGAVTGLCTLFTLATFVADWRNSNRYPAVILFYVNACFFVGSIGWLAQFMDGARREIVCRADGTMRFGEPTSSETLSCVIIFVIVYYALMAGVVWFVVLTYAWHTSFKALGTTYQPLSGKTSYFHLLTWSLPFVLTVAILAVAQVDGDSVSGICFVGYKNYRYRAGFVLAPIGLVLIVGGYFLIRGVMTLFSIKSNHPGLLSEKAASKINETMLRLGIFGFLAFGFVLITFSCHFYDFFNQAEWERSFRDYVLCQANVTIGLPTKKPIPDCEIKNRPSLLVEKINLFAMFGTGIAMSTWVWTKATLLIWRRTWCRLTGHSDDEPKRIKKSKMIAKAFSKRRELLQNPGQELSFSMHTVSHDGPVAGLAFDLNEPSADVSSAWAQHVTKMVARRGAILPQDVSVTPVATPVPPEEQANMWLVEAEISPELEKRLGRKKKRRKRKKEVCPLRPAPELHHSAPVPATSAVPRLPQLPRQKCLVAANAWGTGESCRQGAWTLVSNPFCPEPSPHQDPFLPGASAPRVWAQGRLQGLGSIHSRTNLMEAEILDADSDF
Sequence of Protein smoothened (Mus musculus) (P56726 whole entry): as above

For `Cc1ccc2c(n1)[C@H]([C@@H](C)C(=O)Nc1ccc(Cl)c(-c3nc4ccccc4o3)c1)CC[C@H]2C`, which IC50 (Protein smoothened) is on record?
Its IC50 is 243 nM.

For `CC(=O)Nc1nc2c(s1)C[C@@H]1[C@H](C2)[C@H]([C@@H](C)C(=O)Nc2ccc(Cl)c(-c3ccccn3)c2)CC[C@H]1C`, which IC50 (Protein smoothened) is on record?
Its IC50 is > 1000 nM.

For `Cc1ccc2c(n1)[C@H]([C@@H](C)C(=O)Nc1ccc(Cl)c(-c3nnc(-c4ccnn4C)o3)c1)CC[C@H]2C`, which IC50 (Protein smoothened) is on record?
The IC50 was 588 nM.

For `Cc1ccc2c(n1)[C@H]([C@@H](C)C(=O)Nc1ccc(Cl)c(-c3nc4ccc(OC(F)(F)F)cc4n3C)c1)CC[C@H]2C`, which IC50 (Protein smoothened) is on record?
The IC50 was 52.6 nM.

Which IC50 [1] does the source give for `C[C@@H]1CC[C@@H]([C@@H](C)C(=O)Nc2ccc(Cl)c(-c3ccccn3)c2)c2nc(CN3CCOCC3)ccc21` here?
Its IC50 is 3310 nM.

And the IC50 (Protein smoothened)?
The IC50 was 155 nM.

And the IC50 [2]?
The IC50 was > 20000 nM.

For `C[C@@H]1CC[C@@H]([C@@H](C)C(=O)Nc2ccc(Cl)c(-c3ccccn3)c2)[C@H]2Cc3c(cnn3-c3ccccc3)C[C@H]21`, which IC50 (Protein smoothened) is on record?
Its IC50 is 327 nM.

Which IC50 (Protein smoothened) does the source give for `C[C@@H]1CC[C@@H]([C@@H](C)C(=O)Nc2ccc(Cl)c(-c3ccccn3)c2)[C@H]2CC(=O)C=C[C@H]21` here?
Its IC50 is > 1000 nM.

Which IC50 (Protein smoothened) does the source give for `COC(=O)[C@H](C)c1ccc(C)c2ccc(C(=O)Nc3ccc(Cl)c(-c4ccccn4)c3)nc12` here?
The IC50 was 270 nM.

For `O=S(=O)(NCCNC/C=C/c1ccc(Br)cc1)c1cccc2cnccc12`, which inhibition (LS174T) is on record?
Its inhibition is “Active”.

For `Cc1ccc2c(n1)[C@H]([C@@H](C)C(=O)Nc1ccc(Cl)c(-c3noc(C)n3)c1)CC[C@H]2C`, which IC50 (Protein smoothened) is on record?
Its IC50 is > 1000 nM.

Which IC50 (Protein smoothened) does the source give for `Cc1ccc2c(n1)[C@H]([C@@H](C)C(=O)Nc1ccc(Cl)c(-c3nc4ccccc4[nH]3)c1)CC[C@H]2C` here?
The IC50 was 45.9 to 46 nM.

For `Cc1nc2c(s1)C[C@@H]1[C@H](C2)[C@H]([C@@H](C)C(=O)Nc2ccc(Cl)c(-c3ccccn3)c2)CC[C@H]1C`, which IC50 (Protein smoothened) is on record?
The IC50 was > 1000 nM.

What does the source list for `C[C@H]1[C@@H](CC(=O)Nc2ccc(Cl)c(-c3ccccn3)c2)O[C@@H]2O[C@@]3(C)CC[C@H]4[C@H](C)CC[C@@H]1[C@@]24OO3`?
IC50 [1]: > 15000 nM; IC50 (Protein smoothened): 241 nM; IC50 [2]: 6610 nM

Which IC50 (Protein smoothened) does the source give for `C[C@@H]1CC[C@@H]([C@@H](C)C(=O)Nc2ccc(Cl)c(-c3ccccn3)c2)[C@H]2CC(O)CC[C@H]21` (some centres not stated) here?
The IC50 was > 1000 nM.

Which inhibition in vivo at 25 mg/kg [3] does the source give for `Cc1ccc2c(n1)[C@H]([C@@H](C)C(=O)Nc1ccc(Cl)c(-c3nc4ccccc4n3C)c1)CC[C@H]2C` here?
Its inhibition in vivo at 25 mg/kg is 81.7%.

What about the AUC(0-t) [4] of the same compound?
The AUC(0-t) was 1780 ng·h/mL.

What about the AUC(0-t) [5] of the same compound?
Its AUC(0-t) is 1460 ng·h/mL.

What about the bioavailability [6] of the same compound?
The bioavailability was 27.4%.

And the inhibition [7]?
The inhibition was “Active”.

And the half-life [8]?
Its half-life is 5.95 h.

What about the half-life [9] of the same compound?
Its half-life is 1.4 h.

What about the Activity (Medulloblastoma cell) of the same compound?
The Activity was “Dose-dependent effect”.

And the Activity [10]?
Its Activity is 4.6%.

What about the inhibition [11] of the same compound?
Its inhibition is “Active”.

What about the IC50 [1] of the same compound?
Its IC50 is > 15000 nM.

What about the inhibition [12] of the same compound?
The inhibition was “Dose-dependent effect”.

And the Activity (Mus musculus)?
Its Activity is “Non-Toxic”.

And the inhibition [13]?
The inhibition was “Active”.

And the MRT inf [14]?
The MRT inf was 1.53 h.

What about the Activity [15] of the same compound?
The Activity was 21.7%.

And the clearance [16]?
Its clearance is 9.31 mL/min/kg.

And the AUC(0-inf) [17]?
The AUC(0-inf) was 1480 ng·h/mL.

What about the inhibition in vivo at 50 mg/kg [18] of the same compound?
The inhibition in vivo at 50 mg/kg was 91.5%.

What about the inhibition [19] of the same compound?
The inhibition was “Active”.

And the Ratio IC50 [20]?
Its Ratio IC50 is 4 to 5.

What about the MRT inf [21] of the same compound?
Its MRT inf is 3.97 h.

What about the Vd [22] of the same compound?
Its Vd is 2.23 L/kg.

And the inhibition [23]?
Its inhibition is “Active”.

And the IC50 (Protein smoothened)?
Its IC50 is 9.53 nM.

And the IC50 [2]?
The IC50 was > 20000 nM.

And the AUC(0-inf) [24]?
Its AUC(0-inf) is 1840 ng·h/mL.

And the Tmax [25]?
The Tmax was 0.25 h.

And the Cmax [26]?
Its Cmax is 799 ng/mL.
